Test results taken from ChEMBL document CHEMBL4184263, “Synthetic analogues of the montanine-type alkaloids with activity against apoptosis-resistant cancer cells” (2018).
Active and inactive are the calls of the source. No cut-off for these calls is given here.

How the values were obtained:
[1] = tested on: A549; test: Growth inhibition of apoptosis resistant human A549 cells assessed as reduction in cell viability incubated for 72 hrs by MTT assay; format: functional; settings: A549, 72 h
Method in brief: (§1)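 Cells were grown at 37 °C, 95% humidity and 5% CO₂, trypsinized and seeded. After 24 h they were treated for 72 h with compound from 10 nM to 100 μM, prepared from a 10 mM DMSO stock, or left untreated. Viability was read as MTT reduction to formazan, with untreated control optical density set as 100%. The 50% growth-reducing concentration was derived as the mean of experiments run in sextuplicate.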

[2] = tested on: SK-MEL-28; test: Growth inhibition of apoptosis resistant human SK-MEL-28 cells assessed as reduction in cell viability incubated for 72 hrs by MTT assay; format: functional; settings: SK-MEL-28, 72 h; method in brief: as §1
[3] = tested on: U373 MG; test: Growth inhibition of apoptosis resistant human U373 cells assessed as reduction in cell viability incubated for 72 hrs by MTT assay; format: functional, U-373MG ATCC; method in brief: as §1
[4] = tested on: MCF7; test: Growth inhibition of apoptosis sensitive human MCF7 cells assessed as reduction in cell viability incubated for 72 hrs by MTT assay; format: functional; settings: MCF7, 72 h; method in brief: as §1
[5] = tested on: Hs 683; test: Growth inhibition of apoptosis sensitive human Hs683 cells assessed as reduction in cell viability incubated for 72 hrs by MTT assay; format: functional; settings: Hs 683, 72 h; method in brief: as §1
[6] = tested on: B16-F10; test: Growth inhibition of apoptosis sensitive mouse B16F10 cells assessed as reduction in cell viability incubated for 72 hrs by MTT assay; format: functional; settings: B16-F10, 72 h; method in brief: as §1
[7] = species: Homo sapiens; test: Antiproliferative activity against human GSC22 cells assessed as inhibition of cell proliferation at 1 uM incubated for 72 hrs by bromodeoxyuridine incorporation based immunoassay; format: functional
Method in brief: (§2)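 Patient-derived glioblastoma stem-like GSC22 cells were seeded at 1×10^3 cells/well and cultured for 24 h. They were then exposed for 72 h to compound at 1 μM to 30 μM, with DMSO as vehicle control. BrdU was added for the final 4 h. Incorporation was detected with a peroxidase-conjugated anti-BrdU antibody and substrate reaction read at 450/550 nm. Data are mean ± SEM, n=3, compared with vehicle.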

[8] = Antiproliferative activity against human GSC22 cells assessed as inhibition of cell proliferation at 10 uM incubated for 72 hrs by bromodeoxyuridine incorporation based immunoassay; format: functional; method in brief: as §2

GI50 [1] [µM] | GI50 [2] [µM] | GI50 [4] [µM] | GI50 [6] [µM] | Compound | GI50 [3] [µM] | GI50 [5] [µM] | inhibition [7] | inhibition at 10 µM [8] [%]
10 | 14 | 20 | 7 | C=CCO[C@H]1C=C2[C@H]3C[N@@](Cc4cc5c(cc43)OCO5)[C@H]2C[C@@H]1OC | 20 | 7 |  | 
5 | 8 | 13 | 8 | CO[C@H]1C[C@H]2C(=C[C@@H]1O)[C@H]1CN2Cc2cc3c(cc21)OCO3 | 31 | 4 |  | 
6 | 26 | 17 | 7 | CO[C@H]1C[C@H]2C(=C[C@@H]1Cl)[C@H]1C[N@@]2Cc2cc3c(cc21)OCO3 | 51 | 6 |  | 
18 | 9 | 23 | 4 | CO[C@H]1C[C@H]2C(=C[C@@H]1c1c[nH]c3ccccc13)[C@H]1C[N@@]2Cc2cc3c(cc21)OCO3 | 9 | 24 | Active | 80 to 95
> 100 | > 100 | > 100 | > 100 | CO[C@H]1C[C@H]2C(=C[C@@H]1Cl)[C@H]1C[N@@]2Cc2c1cc1c(c2I)OCO1 | > 100 | > 100 |  | 
59 | 65 | 44 | 10 | CO[C@H]1C[C@H]2C(=C[C@@H]1NCc1ccccc1)[C@H]1C[N@@]2Cc2cc3c(cc21)OCO3 | 72 | 67 |  | 
9 | 18 | 19 | 7 | CO[C@H]1C[C@H]2C(=C[C@H]1Br)[C@H]1C[N@@]2Cc2cc3c(cc21)OCO3 | 25 | 5 |  | 
23 | 28 | 28 | 10 | C#CCO[C@H]1C=C2[C@H]3C[N@@](Cc4cc5c(cc43)OCO5)[C@H]2C[C@@H]1OC | 42 | 24 |  | 
86 | 67 | 68 | 11 | CO[C@H]1C[C@H]2C(=C[C@@H]1c1ccc[nH]1)[C@H]1C[N@@]2Cc2cc3c(cc21)OCO3 | > 100 | 95 |  | 
> 100 | > 100 | > 100 | 72 | CO[C@H]1C[C@H]2C(=C[C@@H]1O)[C@H]1C[N@]2[C@@H](OS(C)(=O)=O)c2cc3c(cc21)OCO3 | > 100 | > 100 |  | 
59 | > 100 | 82 | 40 | CCO[C@H]1C=C2[C@H]3C[N@@](Cc4cc5c(cc43)OCO5)[C@H]2C[C@@H]1OC | > 100 | > 100 |  | 
3 | 4 | 4 | 3 | CO[C@H]1C=C2[C@H]3C[N@@](Cc4cc5c(cc43)OCO5)[C@H]2C[C@@H]1OC | 5 | 3 | Active | 80 to 95
> 100 | > 100 | > 100 | > 100 | C#CC[N@@+]12Cc3cc4c(cc3[C@H](C1)C1=C[C@H](Cl)[C@@H](OC)C[C@@H]12)OCO4 | > 100 | > 100 |  | 
 |  |  |  | CO[C@@H]1C=C[C@@]23c4cc5c(cc4CN(C[C@@H]2O)[C@H]3C1)OCO5 [(+)-HAEMANTHAMINE] |  |  | Active | 80 to 95
78 | > 100 | 78 | 39 | CO[C@H]1C[C@H]2C(=C[C@@H]1Cl)[C@H]1C[N@@]2Cc2c(I)c3c(c(I)c21)OCO3 | > 100 | 71 |  | 
> 100 | > 100 | > 100 | > 100 | CO[C@H]1C[C@H]2C(=C[C@@H]1Cl)[C@H]1C[N@@+]2([O-])Cc2cc3c(cc21)OCO3 | > 100 | > 100 |  | 
